# Laboratory results taken from ChEMBL document CHEMBL4715736, “Identification of anticancer agents based on the thieno[2,3-b]pyridine and 1H-pyrazole molecular scaffolds” (2016).
# What was measured:
# Type in all cases: functional
# SK-MEL-28 = test: Growth inhibition of human SK-MEL-28 cells assessed as cell growth at 0.01 uM incubated for 48 hrs by sulforhodamine B assay relative to control; conditions: read-out: Activity
# CAKI-1 [1] = test: Growth inhibition of human CAKI-1 cells assessed as cell growth at 100 uM incubated for 48 hrs by sulforhodamine B assay relative to control; conditions: read-out: Activity
# Summary of the method: (§1)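 NCI Developmental Therapeutics Program NCI60 panel. Compounds that were active in the 10 µM one-dose screen went on to dose–response testing. Growth at each concentration is expressed relative to untreated control (100%). GI50 (concentration giving 50% of maximal inhibition of proliferation) and TGI (concentration giving total growth inhibition) were derived from the curves.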
# HCC 2998 = test: Growth inhibition of human HCC 2998 cells incubated for 48 hrs by sulforhodamine B assay; conditions: for CC50: read-out: LC50 (the source's name)
# T47D [2] = test: Growth inhibition of human T47D cells assessed as cell growth at 0.01 uM incubated for 48 hrs by sulforhodamine B assay relative to control; conditions: read-out: Activity
# CCRF-CEM [3] = test: Growth inhibition of human CCRF-CEM cells assessed as cell growth at 0.01 uM incubated for 48 hrs by sulforhodamine B assay relative to control; conditions: read-out: Activity; summary of the method: as §1
# MDA-MB-231 [4] = test: Growth inhibition of human MDA-MB-231 cells assessed as cell growth at 1 uM incubated for 48 hrs by sulforhodamine B assay relative to control; conditions: read-out: Activity
# A549 [5] = test: Growth inhibition of human A549/ATCC cells assessed as cell growth at 0.01 uM incubated for 48 hrs by sulforhodamine B assay relative to control; conditions: read-out: Activity; summary of the method: as §1
# MDA-MB-231 [6] = test: Growth inhibition of human MDA-MB-231 cells assessed as cell growth at 0.01 uM incubated for 48 hrs by sulforhodamine B assay relative to control; conditions: read-out: Activity
# RXF 393 [7] = test: Growth inhibition of human RXF 393 cells incubated for 48 hrs by sulforhodamine B assay; conditions: for CC50: read-out: LC50 (the source's name)
# Summary of the method: (§2)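 NCI DTP 60-line human tumour panel. Dose-response curves were run only for ligands active in the initial 10 µM screen. GI50 (concentration giving 50% of maximal inhibition of proliferation) and TGI (concentration giving total growth inhibition) were derived from these curves.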
# Malme-3M [8] = test: Growth inhibition of human Malme-3M cells incubated for 48 hrs by sulforhodamine B assay
# Summary of the method: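 NCI60 panel at the NCI Developmental Therapeutics Program. Only compounds active in the 10 µM screen went to dose-response testing. GI50, the concentration giving 50% of maximal inhibition of proliferation, and TGI, the concentration giving total growth inhibition, were derived from the dose-response curves.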
# RXF 393 [9] = test: Growth inhibition of human RXF 393 cells assessed as cell growth at 100 uM incubated for 48 hrs by sulforhodamine B assay relative to control; conditions: read-out: Activity
# OVCAR-8 = test: Growth inhibition of human OVCAR-8 cells assessed as cell growth at 0.1 uM incubated for 48 hrs by sulforhodamine B assay relative to control; conditions: read-out: Activity
# 786-0 = test: Growth inhibition of human 786-0 cells assessed as cell growth at 100 uM incubated for 48 hrs by sulforhodamine B assay relative to control; conditions: read-out: Activity
# A498 = test: Growth inhibition of human A498 cells assessed as cell growth at 0.1 uM incubated for 48 hrs by sulforhodamine B assay relative to control; conditions: read-out: Activity; summary of the method: as §1
# U-251 = test: Growth inhibition of human U-251 cells assessed as cell growth at 1 uM incubated for 48 hrs by sulforhodamine B assay relative to control; conditions: read-out: Activity
# MDA-MB-468 = test: Growth inhibition of human MDA-MB-468 cells assessed as cell growth at 1 uM incubated for 48 hrs by sulforhodamine B assay relative to control; conditions: read-out: Activity
# HT-29 = test: Growth inhibition of human HT-29 cells assessed as cell growth at 0.01 uM incubated for 48 hrs by sulforhodamine B assay relative to control; conditions: read-out: Activity
# T47D [10] = test: Growth inhibition of human T47D cells incubated for 48 hrs by sulforhodamine B assay; conditions: for CC50: read-out: LC50 (the source's name); summary of the method: as §2
# CAKI-1 [11] = test: Growth inhibition of human CAKI-1 cells incubated for 48 hrs by sulforhodamine B assay; conditions: for CC50: read-out: LC50 (the source's name); summary of the method: as §1
# RXF 393 [12] = test: Growth inhibition of human RXF 393 cells assessed as cell growth at 0.1 uM incubated for 48 hrs by sulforhodamine B assay relative to control; conditions: read-out: Activity
# CCRF-CEM [13] = test: Growth inhibition of human CCRF-CEM cells assessed as cell growth at 0.1 uM incubated for 48 hrs by sulforhodamine B assay relative to control; conditions: read-out: Activity; summary of the method: as §1
# TK-10 = test: Growth inhibition of human TK-10 cells assessed as cell growth at 0.1 uM incubated for 48 hrs by sulforhodamine B assay relative to control; conditions: read-out: Activity
# OVCAR-4 = test: Growth inhibition of human OVCAR-4 cells assessed as cell growth at 100 uM incubated for 48 hrs by sulforhodamine B assay relative to control; conditions: read-out: Activity
# HOP-62 = test: Growth inhibition of human HOP-62 cells assessed as cell growth at 100 uM incubated for 48 hrs by sulforhodamine B assay relative to control; conditions: read-out: Activity
# Malme-3M [14] = test: Growth inhibition of human Malme-3M cells assessed as cell growth at 0.1 uM incubated for 48 hrs by sulforhodamine B assay relative to control; conditions: read-out: Activity
# SNB-75 = test: Growth inhibition of human SNB-75 cells assessed as cell growth at 0.1 uM incubated for 48 hrs by sulforhodamine B assay relative to control; conditions: read-out: Activity
# SF-539 = test: Growth inhibition of human SF-539 cells assessed as cell growth at 1 uM incubated for 48 hrs by sulforhodamine B assay relative to control; conditions: read-out: Activity
# UACC-257 = test: Growth inhibition of human UACC-257 cells assessed as cell growth at 0.1 uM incubated for 48 hrs by sulforhodamine B assay relative to control; conditions: read-out: Activity
# HCT-15 = test: Growth inhibition of human HCT-15 cells assessed as cell growth at 0.1 uM incubated for 48 hrs by sulforhodamine B assay relative to control; conditions: read-out: Activity
# NCI/ADR-RES = test: Growth inhibition of human NCI/ADR-RES cells assessed as cell growth at 1 uM incubated for 48 hrs by sulforhodamine B assay relative to control; conditions: read-out: Activity
# Malme-3M [15] = test: Growth inhibition of human Malme-3M cells assessed as cell growth at 1 uM incubated for 48 hrs by sulforhodamine B assay relative to control; conditions: read-out: Activity
# SF-268 [16] = test: Growth inhibition of human SF-268 cells incubated for 48 hrs by sulforhodamine B assay; summary of the method: as §2
# SF-268 [17] = test: Growth inhibition of human SF-268 cells assessed as cell growth at 0.01 uM incubated for 48 hrs by sulforhodamine B assay relative to control; conditions: read-out: Activity
# HCT-116 = test: Growth inhibition of human HCT-116 cells assessed as cell growth at 0.1 uM incubated for 48 hrs by sulforhodamine B assay relative to control; conditions: read-out: Activity
# A549 [18] = test: Growth inhibition of human A549/ATCC cells incubated for 48 hrs by sulforhodamine B assay; conditions: for CC50: read-out: LC50 (the source's name); summary of the method: as §1
smiles,measurement,setting,value
Cc1cccc(NC(=O)c2sc3nc4c(cc3c2N)C(=O)CCC4)c1,growth at 0.01 µM,SK-MEL-28,93%
same,growth at 100 µM,CAKI-1 [1],-22%
same,GI50,HCC 2998,0.383 µM
same,TGI,HCC 2998,> 100 µM
same,CC50,HCC 2998,> 100 µM
same,growth at 0.01 µM,T47D [2],79%
same,growth at 0.01 µM,CCRF-CEM [3],96%
same,growth at 1 µM,MDA-MB-231 [4],40%
same,growth at 0.01 µM,A549 [5],92%
same,growth at 0.01 µM,MDA-MB-231 [6],99%
same,GI50,RXF 393 [7],0.167 µM
same,TGI,RXF 393 [7],≥ 100 µM
same,CC50,RXF 393 [7],> 100 µM
same,LC50,Malme-3M [8],> 100 µM
same,TGI,Malme-3M [8],≥ 100 µM
same,growth at 100 µM,RXF 393 [9],5%
same,growth at 0.1 µM,OVCAR-8,98%
same,growth at 100 µM,786-0,2%
same,growth at 0.1 µM,A498,32%
same,growth at 1 µM,U-251,17%
same,growth at 1 µM,MDA-MB-468,5%
same,growth at 0.01 µM,HT-29,97%
same,TGI,T47D [10],> 100 µM
same,CC50,T47D [10],> 100 µM
same,GI50,CAKI-1 [11],0.359 µM
same,TGI,CAKI-1 [11],> 100 µM
same,CC50,CAKI-1 [11],> 100 µM
same,growth at 0.1 µM,RXF 393 [12],69%
same,growth at 0.1 µM,CCRF-CEM [13],90%
same,growth at 0.1 µM,TK-10,82%
same,growth at 100 µM,OVCAR-4,-56%
same,growth at 100 µM,HOP-62,1%
same,growth at 0.1 µM,Malme-3M [14],64%
same,growth at 0.1 µM,SNB-75,75%
same,growth at 1 µM,SF-539,-38%
same,growth at 0.1 µM,UACC-257,58%
same,growth at 0.1 µM,HCT-15,48%
same,growth at 1 µM,NCI/ADR-RES,15%
same,growth at 1 µM,Malme-3M [15],36%
same,GI50,SF-268 [16],1.54 µM
same,LC50 (concentration killing 50% of cells),SF-268 [16],> 100 µM
same,TGI,SF-268 [16],> 100 µM
same,growth at 0.01 µM,SF-268 [17],99%
same,growth at 0.1 µM,HCT-116,68%
same,GI50,A549 [18],0.3 µM
same,TGI,A549 [18],> 100 µM
same,CC50,A549 [18],> 100 µM
CCc1ccccc1NC(=O)c1sc2nc3c(cc2c1N)C(=O)CCC3,growth at 0.01 µM,SK-MEL-28,88%
same,growth at 100 µM,CAKI-1 [1],35%
same,GI50,HCC 2998,1.43 µM
same,TGI,HCC 2998,> 100 µM
same,CC50,HCC 2998,> 100 µM
same,growth at 0.01 µM,T47D [2],99%
same,growth at 0.01 µM,CCRF-CEM [3],96%
same,growth at 1 µM,MDA-MB-231 [4],52%
same,growth at 0.01 µM,A549 [5],97%
same,growth at 0.01 µM,MDA-MB-231 [6],97%
same,GI50,RXF 393 [7],0.163 µM
same,TGI,RXF 393 [7],0.777 µM
same,CC50,RXF 393 [7],> 100 µM
same,GI50,Malme-3M [8],26.2 µM
same,LC50,Malme-3M [8],> 100 µM
same,TGI,Malme-3M [8],≥ 100 µM
same,growth at 100 µM,RXF 393 [9],-41%
same,growth at 0.1 µM,OVCAR-8,97%
same,growth at 100 µM,786-0,-17%
same,growth at 0.1 µM,A498,72%
same,growth at 1 µM,U-251,33%
same,growth at 1 µM,MDA-MB-468,-4%
same,growth at 0.01 µM,HT-29,95%
same,GI50,T47D [10],0.431 µM
same,TGI,T47D [10],≥ 100 µM
same,CC50,T47D [10],> 100 µM
same,GI50,CAKI-1 [11],0.504 µM
same,TGI,CAKI-1 [11],> 100 µM
same,CC50,CAKI-1 [11],> 100 µM
same,growth at 0.1 µM,RXF 393 [12],66%
same,growth at 0.1 µM,CCRF-CEM [13],89%
same,growth at 0.1 µM,TK-10,97%
same,growth at 100 µM,OVCAR-4,8%
same,growth at 100 µM,HOP-62,-22%
same,growth at 0.1 µM,Malme-3M [14],84%
same,growth at 0.1 µM,SNB-75,73%
same,growth at 1 µM,SF-539,11%
same,growth at 0.1 µM,UACC-257,79%
same,growth at 0.1 µM,HCT-15,74%
same,growth at 1 µM,NCI/ADR-RES,21%
same,growth at 1 µM,Malme-3M [15],50%
same,GI50,SF-268 [16],10.1 µM
same,LC50 (concentration killing 50% of cells),SF-268 [16],> 100 µM
same,TGI,SF-268 [16],> 100 µM
same,growth at 0.01 µM,SF-268 [17],103%
same,growth at 0.1 µM,HCT-116,99%
same,GI50,A549 [18],0.595 µM
same,TGI,A549 [18],> 100 µM
same,CC50,A549 [18],> 100 µM
